The source made the active and inactive calls. The rule behind the calls is not given here.
Assays:
BT-549 = experiment: Antitumor activity against human BT549 cells; format: functional
Outline: (§1)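 Run by the NCI in its in vitro disease-oriented screen of about 60 human tumour cell lines. For each line it reports pGI50 (50% net growth inhibition), pTGI (total growth inhibition) and pLC50 (50% net cell death), each as –log molar concentration. Where an effect was not reached within the tested range, the highest tested concentration was used.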

[1] = target: DNA topoisomerase 1 (Homo sapiens) (UniProt P11387); experiment: Inhibition of human topoisomerase 1-mediated relaxation of supercoiled pBR322 DNA at 20 uM by agarose gel electrophoresis
Chain of DNA topoisomerase 1 (Homo sapiens) (P11387 whole entry): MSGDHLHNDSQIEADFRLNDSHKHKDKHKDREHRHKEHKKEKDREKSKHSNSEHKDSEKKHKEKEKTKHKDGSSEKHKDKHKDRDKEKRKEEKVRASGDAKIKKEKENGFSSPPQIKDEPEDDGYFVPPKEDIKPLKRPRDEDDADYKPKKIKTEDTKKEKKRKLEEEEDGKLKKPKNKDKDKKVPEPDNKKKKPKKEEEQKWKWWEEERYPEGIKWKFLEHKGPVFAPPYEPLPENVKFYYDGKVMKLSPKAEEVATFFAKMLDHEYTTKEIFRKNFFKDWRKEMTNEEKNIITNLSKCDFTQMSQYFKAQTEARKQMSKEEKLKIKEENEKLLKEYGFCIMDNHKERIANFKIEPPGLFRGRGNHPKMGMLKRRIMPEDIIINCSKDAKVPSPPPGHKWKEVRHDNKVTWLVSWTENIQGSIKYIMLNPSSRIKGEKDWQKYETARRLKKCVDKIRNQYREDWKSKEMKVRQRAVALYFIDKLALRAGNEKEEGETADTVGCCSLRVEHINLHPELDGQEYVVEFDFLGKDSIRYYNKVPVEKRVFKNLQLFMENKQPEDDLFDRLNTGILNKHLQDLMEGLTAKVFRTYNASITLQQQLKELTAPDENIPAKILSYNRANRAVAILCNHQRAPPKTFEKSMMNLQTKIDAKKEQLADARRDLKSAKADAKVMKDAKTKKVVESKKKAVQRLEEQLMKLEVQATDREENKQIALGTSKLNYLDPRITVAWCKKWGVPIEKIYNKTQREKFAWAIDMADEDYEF
Outline: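 Supercoiled pBR322 was incubated with 5 units of human topoisomerase I for 30 min at 37 °C in 50 mM Tris-HCl pH 7.8, 50 mM KCl, 10 mM MgCl2, 1 mM DTT, 1 mM EDTA, with drug 0.5–200 µM. Reactions were stopped with SDS and proteinase K, run on 1% agarose at 20 V overnight, stained with ethidium bromide, and bands quantified. Ethidium-containing gels were also run.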

SNB-19 = experiment: Antitumor activity against human SNB19 cells; format: functional; outline: as §1
SK-MEL-5 = experiment: Antitumor activity against human SKMEL5 cells; format: functional; outline: as §1
LOX IMVI = experiment: Antitumor activity against human LOXIMVI cells; format: functional; outline: as §1
[2] = Antitumor activity against human HL60(TB) cells; format: functional, HL-60(TB)
Outline: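 Tested by the NCI in its in vitro disease-oriented human tumor cell line screen. Each cell line gave pGI50 (−log molar concentration for 50% net growth inhibition), pTGI (−log molar concentration for total growth inhibition) and pLC50 (−log molar concentration for 50% net cell death).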

SR = experiment: Antitumor activity against human SR cells; format: functional
Outline: (§2)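 NCI 60-cell-line screen. Parameters were GI50 (50% net growth inhibition), TGI and LC50, each reported as –log molar concentration. Where an effect was not reached within the tested range, the highest tested concentration was used in the calculation.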

Jurkat [3] = experiment: Cell cycle arrest in human Jurkat cells assessed as accumulation at G2/M phase at 500 nM after 24 hrs by flow cytometry; format: functional
Outline: (§3)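 Exponentially growing Jurkat cells (5 × 105) were exposed to compound for 24 h. Cells were then fixed in ice-cold 70% ethanol, lysed with RNase A-containing buffer and stained with propidium iodide. DNA-content histograms from flow cytometry gave G1, S and G2/M fractions.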

IGROV-1 = experiment: Antitumor activity against human IGROV1 cells; format: functional; outline: as §1
Jurkat [4] = experiment: Cell cycle arrest in human Jurkat cells assessed as accumulation at G1 phase at 250 nM after 24 hrs by flow cytometry; format: functional; outline: as §3
A549 = experiment: Antitumor activity against human A549 cells; format: functional; outline: as §1
NCI-H226 = experiment: Antitumor activity against human NCI-H226 cells; format: functional; outline: as §1
OVCAR-4 = experiment: Antitumor activity against human OVCAR4 cells; format: functional; outline: as §1
UACC-257 = experiment: Antitumor activity against human UACC257 cells; format: functional; outline: as §2
CCRF-CEM [5] = experiment: Antitumor activity against human CCRF-CEM cells; format: functional; outline: as §1
SNB-75 = experiment: Antitumor activity against human SNB75 cells; format: functional; settings: Homo sapiens, SNB-75; outline: as §1
CCRF-CEM [6] = experiment: Growth inhibition of human vinblastine-resistant CEM cells after 72 hrs by MTT assay; format: functional
Outline: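 Growth inhibition by MTT after 72 h incubation. Resistant sublines: LoVoDoxo and MCF-7 MDR were kept in 0.1 µg/mL doxorubicin; CEMVbl-100 was selected against vinblastine. GI50 given as mean ± SEM of three independent experiments. Resistance index is resistant-line GI50 over parental GI50.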

CCRF-CEM [7] = experiment: Resistance index, Ratio of GI50 for human vinblastine-resistant CEM cells to GI50 for human CEM cells; format: functional
[8] = Antitumor activity against human […] cells; format: functional; outline: as §1
EKVX = experiment: Antitumor activity against human EKVX cells; format: functional; outline: as §1
HCC 2998 = experiment: Antitumor activity against human HCC2998 cells; format: functional; outline: as §1
MCF7 [9] = experiment: Cell viability against human MCF7 cells at 10 uM; format: functional
HCT-116 = experiment: Antitumor activity against human HCT116 cells; format: functional; outline: as §1
KM12 = experiment: Antitumor activity against human KM12 cells; format: functional; outline: as §1
K562 = experiment: Antitumor activity against human K562 cells; format: functional; outline: as §1
OVCAR-5 = experiment: Antitumor activity against human OVCAR5 cells; format: functional; outline: as §1
Jurkat [10] = experiment: Cell cycle arrest in human Jurkat cells assessed as accumulation at G2/M phase at 250 nM after 24 hrs by flow cytometry; format: functional; outline: as §3
SF-539 = experiment: Antitumor activity against human SF539 cells; format: functional; outline: as §1
NCI-H460 = experiment: Antitumor activity against human NCI-H460 cells; format: functional; outline: as §1
Jurkat [11] = experiment: Induction of apoptosis in human Jurkat cells assessed as activation of caspase 3 after 24 hrs by flow cytometry; format: functional, cell-based
Outline: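 Jurkat cells were exposed (500 nM) for 24 h, then harvested and incubated in HBSS with cell-permeable FITC-DEVD-fmk (caspase-3) or FITC-[…]-fmk (caspase-9) for 1 h at 37 °C. After washing, cells were read by flow cytometry on FL-1. Results are fold increase over control.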

786-0 = experiment: Antitumor activity against human 786-0 cells; format: functional; outline: as §1
MCF7 [12] = experiment: Antitumor activity against human MCF7 cells; format: functional; outline: as §1
[13] = read-out: Log LC50 (the source's name) (converted)

COc1ccc2c(c1)[nH]c(=O)c1c3ccccc3cn21
GI50 (BT-549): 55 nM | LC50 (50% net cell kill) (BT-549): 6310 nM | TGI (BT-549; read-out: pTGI (converted)): 2040 nM | Activity [1]: Active | GI50 (SNB-19): 38.9 nM | CC50 (SNB-19; [13]): > 100000 nM | TGI (SNB-19; read-out: pTGI (converted)): 4070 nM | GI50 (SK-MEL-5): 28.2 nM | LC50 (SK-MEL-5): 3470 nM | TGI (SK-MEL-5; read-out: pTGI (converted)): 1170 nM | GI50 (LOX IMVI): 70.8 nM | LC50 (50% net cell kill) (LOX IMVI): 4470 nM | TGI (LOX IMVI; read-out: pTGI (converted)): 1780 nM | GI50 ([2]; HL-60): 11.5 nM | CC50 ([2]; HL-60, read-out: Log LC50 (the source's name) (converted)): 3550 nM | TGI ([2]; HL-60, read-out: pTGI (converted)): 60.3 nM | GI50 (SR): 10 nM | LC50 (SR): 75900 nM | TGI (SR; read-out: pTGI (converted)): 2040 nM | Activity (Jurkat [3]): 50.9% | GI50 (IGROV-1): 74.1 nM | CC50 (IGROV-1; [13]): 8510 nM | TGI (IGROV-1; read-out: pTGI (converted)): 2290 nM | Activity (Jurkat [4]): 0.6% | GI50 (A549): 67.6 nM | CC50 (A549; [13]): 6030 nM | TGI (A549; read-out: pTGI (converted)): 1660 nM | GI50 (NCI-H226): 45.7 nM | LC50 (50% net cell kill) (NCI-H226): > 100000 nM | TGI (NCI-H226; read-out: pTGI (converted)): 525 nM | GI50 (OVCAR-4): 91.2 nM | LC50 (50% net cell kill) (OVCAR-4): > 100000 nM | TGI (OVCAR-4; read-out: pTGI (converted)): 5130 nM | GI50 (UACC-257): 5130 nM | LC50 (UACC-257): 74100 nM | TGI (UACC-257; read-out: pTGI (converted)): 30900 nM | GI50 (CCRF-CEM [5]): 30.2 nM | LC50 (CCRF-CEM [5]): > 100000 nM | TGI (CCRF-CEM [5]; read-out: pTGI (converted)): 1450 nM | GI50 (SNB-75): 27.5 nM | LC50 (SNB-75): > 100000 nM | TGI (SNB-75; read-out: pTGI (converted)): 83.2 nM | GI50 (CCRF-CEM [6]): 20 nM | RatioGI50 (CCRF-CEM [7]): 1 | GI50 [8]: 56.2 nM | LC50 [8]: 3090 nM | TGI ([8]; read-out: pTGI (converted)): 741 nM | GI50 (EKVX): 91.2 nM | LC50 (50% net cell kill) (EKVX): > 100000 nM | TGI (EKVX; read-out: pTGI (converted)): 29500 nM | GI50 (HCC 2998): 18.2 nM | LC50 (HCC 2998): 501 nM | TGI (HCC 2998; read-out: pTGI (converted)): 49 nM | Activity (MCF7 [9]): 0% | GI50 (HCT-116): 39.8 nM | LC50 (HCT-116): 4470 nM | TGI (HCT-116; read-out: pTGI (converted)): 1320 nM | GI50 (KM12): 33.1 nM | LC50 (50% net cell death) (KM12): 6030 nM | TGI (KM12; read-out: pTGI (converted)): 1510 nM | GI50 (K562): 8.91 nM | CC50 (K562; [13]): 5130 nM | TGI (K562; read-out: pTGI (converted)): 1020 nM | GI50 (OVCAR-5): 100 nM | LC50 (50% net cell death) (OVCAR-5): 77600 nM | TGI (OVCAR-5; read-out: pTGI (converted)): 7940 nM | Activity (Jurkat [10]): 55.2% | GI50 (SF-539): 22.9 nM | LC50 (50% net cell kill) (SF-539): 2750 nM | TGI (SF-539; read-out: pTGI (converted)): 70.8 nM | GI50 (NCI-H460): 34.7 nM | CC50 (NCI-H460; [13]): 5130 nM | TGI (NCI-H460; read-out: pTGI (converted)): 1120 nM | Activity (Jurkat [11]): Active | GI50 (786-0): 41.7 nM | CC50 (786-0; [13]): 4570 nM | TGI (786-0; read-out: pTGI (converted)): 1860 nM | GI50 (MCF7 [12]): 28.2 nM | LC50 (50% net cell kill) (MCF7 [12]): 5500 nM | TGI (MCF7 [12]; read-out: pTGI (converted)): 1450 nM
